Results published in publication PMC7591136 (ACS biomaterials science & engineering, 2019).
In brackets after ≈: the same amount, converted by molar mass.

Columns and labels:
[1] = cited from earlier work
HIV-1 BaL = assay type: cell-based; conditions: Human immunodeficiency virus 1, BAL, TZM-bl, 48 h
[2] = pKa determination by UV–vis titration; assay type: physicochemical; conditions: neutral pH
[3] = Partition coefficients, 1-octanol / PBS pH 7.4, shake flask; assay type: physicochemical; conditions: 1-octanol / PBS pH 7.4, 20 °C
How it was run: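 Shake-flask (OECD) partitioning between 1-octanol and PBS pH 7.4 at 20 °C, run in triplicate with three different organic:aqueous volume ratios. Analyte was kept below 2.0 mM in each phase. Phases were separated by centrifugation and quantified by C-18 reverse-phase HPLC (35 °C, UV 300 nm) against 8-point standard curves (0.005–1.000 mg/mL). For the ionizable parent drug, the value is a distribution coefficient.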

## Cc1cccc(C)c1OCC(=O)N[C@@H](Cc1ccccc1)[C@@H](O)C[C@H](Cc1ccccc1)NC(=O)[C@H](C(C)C)N1CCCNC1=O [liponavir]
[1]
  reported aqueous solubility: < 0.01 mg/mL

## O=C1Nc2ccc(Cl)cc2[C@@](C#CC2CC2)(C(F)(F)F)O1 [efavirenz]
[1]
  reported aqueous solubility: < 0.01 mg/mL

## Cc1cc(C)c(Nc2ccnc(Nc3ccc(C#N)cc3)n2)c(C)c1 [dapivirine]
[1]
  reported aqueous solubility: < 0.01 mg/mL

## Cc1nnc(C(=O)NC(C)(C)c2nc(C(=O)NCc3ccc(F)cc3)c(O)c(=O)n2C)o1 [RAL, raltegravir]
HIV-1 BaL
  IC50: 4.5 ± 0.5 nM
[2]
  ionized fraction: > 85%
[1]; neutral form
  aqueous solubility: 1.3 mg/mL (≈ 2930 µM)
[3]
  apparent POW (distribution coefficient): 2.0
